Holding throughout (settings): Sus scrofa
The test system of experiment [1] is Artery. The experiment is described as follows: Vasorelaxant activity in pig endothelium-intact coronary artery assessed as inhibition of U46619-induced contraction. In kind it is functional. The gist of the method: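 Endothelium-intact porcine coronary rings at 2 g resting tension in Krebs-Henseleit, 37 °C, gassed with 95% O2/5% CO2. Rings were discarded if the mean KCl 30 mM contraction was under 4 g or bradykinin relaxation under 40%. PVP K30-complexed sample was given for 30 min. Cumulative U46619 was then added (0.1 nM to 1 µM). ED50 and Emax use % of the mean KCl 30 mM contraction; n = 8, separate hearts.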

Experiment [2] concerns Artery. The experiment can be described thus: Vasorelaxant activity in pig endothelium-intact coronary artery assessed as reversible inhibition of U46619-induced contraction at 1 uM. In kind it is functional, tissue-based.
Experiment [3] deals with Artery. The experiment is described as follows: Vasorelaxant activity in pig endothelium-denuded coronary artery assessed as inhibition of U46619-induced contraction at 15 ug/ml. In kind it is functional, tissue-based. The procedure, abridged:
(§1)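 Endothelium-removed porcine coronary rings at 2 g resting tension in Krebs-Henseleit, 37 °C, 95% O2/5% CO2. Each ring was primed twice with KCl 30 mM and relaxed with bradykinin 1 µM. Test material, as a PVP K30 complex, was given for 30 min. Stepwise contractions were then made with 5-HT (10 nM to 10 µM), U46619 (0.1 nM to 1 µM) or KCl (10-70 mM). Tension is % of the mean of the two KCl 30 mM contractions; n = 7-11.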

Experiment [4] has as its system Artery. The experiment is described as follows: Vasorelaxant activity in pig endothelium-denuded coronary artery assessed as inhibition of 5-hydroxytryptamine-induced contraction at 15 ug/ml. The class given is functional, tissue-based. The procedure, abridged:
as §1

In experiment [5] the test system is Artery. The experiment is described as follows: Vasorelaxant activity in pig endothelium-denuded coronary artery assessed as inhibition of potassium chloride-induced contraction at 50 ug/ml. In kind it is functional, tissue-based. The procedure, abridged:
as §1

Experiment [6] relates to Artery. The experiment is described as follows: Vasorelaxant activity in pig endothelium-intact coronary artery assessed as inhibition of U46619-induced contraction at 50 ug/ml. The class given is functional, tissue-based. The procedure, abridged:
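Porcine coronary rings with endothelium in Krebs-Henseleit solution at 37 °C, gassed with 95% O2/5% CO2, held at 2 g resting tension and equilibrated 100 min. Each ring was contracted twice with KCl 30 mM and relaxed with bradykinin 1 µM. Test material as a PVP complex was given for 30 min, then cumulative U46619 0.1 nM–1 µM. Contraction was expressed as % of the mean KCl response, giving ED50 and Emax; n=8.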

The structures appear in SMILES notation. Activity calls are given as the source filed them. The rule behind the calls is not given here.

Results on three compounds are retold here after ChEMBL document CHEMBL1154124, “Vascular effects of different lipophilic components of "Danshen", a traditional Chinese medicine, in the isolated porcine coronary artery” (2008).

In general, Emax refers to the greatest response seen or fitted, relative to the assay's reference.

On to `CC1(C)CCCc2c1ccc1c2C(=O)C(=O)c2c(CO)coc2-1` [PRZEWAQUINONE A], for which the Emax in the experiment with Artery [1] was determined as 29.2%. The result in the experiment on Artery [2], in the experiment with Artery [3], with Artery [4] and with Artery [5] was Active.

With `Cc1coc2c1C(=O)C(=O)c1c-2ccc2c1CCCC2(C)C` [TANSHINONE IIA], in the experiment on Artery [1], the Emax is 92.9%. For the same compound, the outcome in the experiment with Artery [6] was Active.

Consider `C[C@H]1COC2=C1C(=O)C(=O)c1c2ccc2c1CCCC2(C)C` [CRYPTOTANSHINONE], for which the Emax in the experiment on Artery [1] was 64.9%. In addition, the outcome in the experiment on Artery [6] was Active.
